Reference: ChEMBL document CHEMBL4689842, “EUbOPEN Chemogenomics Library wave 1” (2021)
Several values for one entry are separate records, joined by “and”; a condition that tells them apart may be missing. Equal entries are not always repeated.

Test system: U2OS
Test: Multiplex assay against U2OS
Format: toxicity, cell-based
Conditions: human
Outline: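 At seeding, live cells were stained with Hoechst33342, BioTracker Green Microtubule Cytoskeleton Dye, MitoTracker Red and Annexin V Alexa Fluor 680. After compound addition they were imaged on a CQ1 microscope at 37°C and 5% CO2, and CellPathfinder machine-learning gating sorted them into Hoechst high-intensity objects or normal cells, with normal cells further split into healthy, pyknosed or fragmented nuclei and pyknosed cells into mitotic or apoptotic. Tubulin, mitochondrial-mass and membrane-permeability phenotypes are given as per cents of cells with healthy nuclei.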

[1] = 12 h, 1 µM, compound concentration 1 uM, replicate 1
[2] = 12 h, 1 µM, compound concentration 1 uM, replicate 2
[3] = 12 h, 10 µM, compound concentration 10 uM, replicate 1
[4] = 12 h, 10 µM, compound concentration 10 uM, replicate 2
[5] = 24 h, 1 µM, compound concentration 1 uM, replicate 1
[6] = 24 h, 1 µM, compound concentration 1 uM, replicate 2
[7] = 24 h, 10 µM, compound concentration 10 uM, replicate 1
[8] = 24 h, 10 µM, compound concentration 10 uM, replicate 2
[9] = 48 h, 1 µM, compound concentration 1 uM, replicate 1
[10] = 48 h, 1 µM, compound concentration 1 uM, replicate 2
[11] = 48 h, 10 µM, compound concentration 10 uM, replicate 1
[12] = 48 h, 10 µM, compound concentration 10 uM, replicate 2

CS(=O)(=O)N1CCCC(NC(=O)[C@H](CCC2CCCCC2)NC(=O)c2ccc(CNc3ncnc4c3nnn4-c3ccccc3)cc2)C1 (some centres not stated) [SR-301]
Population Apoptotic (%) [1]: 27% and 50% and 35% | Population Fragmented Nuclei (%) [1]: 13% and 7% | Population Healthy Nuclei (%) [1]: 74% and 76% and 79% | Population Hoechst High Intensity Objects (%) [1]: 5% and 4% and 3% | Population Membrane Permeable-Phenotype (%) [1]: 7% and 4% and 3% | Population Mitochondria Different-Phenotype (%) [1]: 11% and 9% and 8% | Population Mitotic Cells (%) [1]: 72% and 50% and 64% | Population Normal (%) [1]: 94% and 95% and 96% | Population Pyknosed Nuclei (%) [1]: 12% and 13% | Total Cell Count [1]: 200 and 294 and 192 | Population Apoptotic (%) [2]: 25% and 63% and 33% | Population Fragmented Nuclei (%) [2]: 14% and 11% | Population Healthy Nuclei (%) [2]: 81% and 70% and 89% | Population Hoechst High Intensity Objects (%) [2]: 19% and 13% | Population Membrane Permeable-Phenotype (%) [2]: 10% and 2% | Population Mitochondria Different-Phenotype (%) [2]: 20% and 14% and 10% | Population Mitotic Cells (%) [2]: 75% and 36% and 66% | Population Normal (%) [2]: 80% and 86% | Population Tubulin-Different-Phenotype (%) [2]: 21% and 19% and 12% | Total Cell Count [2]: 135 and 58 and 69 | Population Apoptotic (%) [3]: 81% and 62% and 53% | Population Fragmented Nuclei (%) [3]: 21% and 23% and 11% | Population Healthy Nuclei (%) [3]: 27% and 44% and 78% | Population Hoechst High Intensity Objects (%) [3]: 10% and 5% | Population Mitochondria Different-Phenotype (%) [3]: 39% and 28% and 22% | Population Mitotic Cells (%) [3]: 18% and 37% and 46% | Population Normal (%) [3]: 89% and 94% | Population Tubulin-Different-Phenotype (%) [3]: 39% and 52% and 28% | Total Cell Count [3]: 202 and 154 and 295 | Population Apoptotic (%) [4]: 80% and 75% and 41% | Population Fragmented Nuclei (%) [4]: 39% and 27% | Population Healthy Nuclei (%) [4]: 20% and 25% and 58% | Population Hoechst High Intensity Objects (%) [4]: 4% and 2% | Population Membrane Permeable-Phenotype (%) [4]: 61% and 54% and 30% | Population Mitochondria Different-Phenotype (%) [4]: 66% and 54% and 34% | Population Mitotic Cells (%) [4]: 20% and 25% and 58% | Population Normal (%) [4]: 95% and 97% | Population Pyknosed Nuclei (%) [4]: 39% and 47% and 20% | Population Tubulin-Different-Phenotype (%) [4]: 55% and 54% and 34% | Total Cell Count [4]: 89 and 86 and 105 | Population Apoptotic (%) [5]: 47% and 48% | Population Fragmented Nuclei (%) [5]: 10% and 5% | Population Healthy Nuclei (%) [5]: 82% and 75% | Population Hoechst High Intensity Objects (%) [5]: 3% and 0% | Population Membrane Permeable-Phenotype (%) [5]: 5% and 3% and 2% | Population Mitochondria Different-Phenotype (%) [5]: 6% and 8% | Population Mitotic Cells (%) [5]: 52% and 51% | Population Normal (%) [5]: 96% and 99% | Population Pyknosed Nuclei (%) [5]: 14% and 7% | Total Cell Count [5]: 350 and 199 and 225 | Population Fragmented Nuclei (%) [6]: 12% and 7% | Population Healthy Nuclei (%) [6]: 78% and 80% and 86% | Population Membrane Permeable-Phenotype (%) [6]: 7% and 6% | Population Mitochondria Different-Phenotype (%) [6]: 20% and 10% | Population Mitotic Cells (%) [6]: 87% and 60% and 55% | Population Normal (%) [6]: 80% and 95% | Population Pyknosed Nuclei (%) [6]: 9% and 12% and 6% | Population Tubulin-Different-Phenotype (%) [6]: 13% and 26% and 14% | Total Cell Count [6]: 148 and 64 and 84 | Population Apoptotic (%) [7]: 96% and 87% and 65% | Population Healthy Nuclei (%) [7]: 25% and 39% and 75% | Population Mitochondria Different-Phenotype (%) [7]: 29% and 16% and 13% | Population Normal (%) [7]: 89% and 92% and 96% | Population Pyknosed Nuclei (%) [7]: 39% and 38% and 13% | Population Tubulin-Different-Phenotype (%) [7]: 37% and 63% and 44% | Total Cell Count [7]: 235 and 159 and 307 | Population Apoptotic (%) [8]: 91% and 94% and 89% | Population Fragmented Nuclei (%) [8]: 25% and 32% and 19% | Population Hoechst High Intensity Objects (%) [8]: 15% and 21% and 9% | Population Mitotic Cells (%) [8]: 8% and 5% and 10% | Population Normal (%) [8]: 84% and 78% and 90% | Population Pyknosed Nuclei (%) [8]: 49% and 50% and 21% | Total Cell Count [8]: 98 and 89 and 110 | Population Apoptotic (%) [9]: 58% and 30% | Population Fragmented Nuclei (%) [9]: 3% | Population Healthy Nuclei (%) [9]: 84% and 87% | Population Hoechst High Intensity Objects (%) [9]: 1% and 0% | Population Membrane Permeable-Phenotype (%) [9]: 2% and 1% | Population Mitochondria Different-Phenotype (%) [9]: 9% and 7% | Population Mitotic Cells (%) [9]: 41% and 69% and 74% | Population Normal (%) [9]: 98% and 99% | Population Pyknosed Nuclei (%) [9]: 7% | Total Cell Count [9]: 208 and 559 and 312 | Population Apoptotic (%) [10]: 38% and 21% and 25% | Population Fragmented Nuclei (%) [10]: 4% and 7% and 9% | Population Healthy Nuclei (%) [10]: 83% and 76% | Population Membrane Permeable-Phenotype (%) [10]: 7% and 3% | Population Mitochondria Different-Phenotype (%) [10]: 13% and 8% and 12% | Population Mitotic Cells (%) [10]: 61% and 78% and 75% | Population Normal (%) [10]: 92% and 96% and 85% | Population Pyknosed Nuclei (%) [10]: 12% and 8% and 13% | Total Cell Count [10]: 84 and 114 and 231 | Population Apoptotic (%) [11]: 92% and 85% and 62% | Population Mitochondria Different-Phenotype (%) [11]: 17% and 14% and 9% | Population Normal (%) [11]: 89% and 91% and 96% | Population Tubulin-Different-Phenotype (%) [11]: 37% and 75% and 53% | Total Cell Count [11]: 372 and 170 and 387 | Population Apoptotic (%) [12]: 96% and 100% and 84% | Population Fragmented Nuclei (%) [12]: 23% and 17% and 12% | Population Healthy Nuclei (%) [12]: 38% and 68% | Population Membrane Permeable-Phenotype (%) [12]: 85% and 44% | Population Mitochondria Different-Phenotype (%) [12]: 81% and 74% and 35% | Population Mitotic Cells (%) [12]: 3% and 0% and 15% | Population Normal (%) [12]: 76% and 80% and 92% | Population Pyknosed Nuclei (%) [12]: 38% and 30% and 19% | Population Tubulin-Different-Phenotype (%) [12]: 81% and 82% and 30% | Total Cell Count [12]: 84 and 107 and 142
